Legend:
Klebsiella pneumoniae [1] = assay: Inhibition of Klebsiella pneumoniae metallo-beta-lactamase IMP-1 expressed in Escherichia coli BL21(DE3) using CENTA as substrate at 10 uM by spectrophotometric analysis
Method in brief: (§1)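 Single-point screen with inhibitor at 10 µM against IMP-1 lacking the 21-residue signal peptide (2 nM final). Buffer was 50 mM HEPES pH 7.0 with 0.1 M NaCl, 100 µM ZnCl2 and BSA at 20 µg/mL. Substrate was CENTA at 70 µM. CENTA hydrolysis was followed by 4-nitrophenolate absorbance at 405 nm and reported as percent inhibition.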

[2] = biological target: Beta-lactamase (Pseudomonas aeruginosa) (UniProt Q79MP6); assay: Inhibition of Pseudomonas aeruginosa metallo-beta-lactamase IMP-1 expressed in Escherichia coli BL21(DE3) using CENTA as substrate at 10 uM by spectrophotometric analysis; method in brief: as §1
Beta-lactamase (Pseudomonas aeruginosa), sequence (Q79MP6 19-246 limits assumed): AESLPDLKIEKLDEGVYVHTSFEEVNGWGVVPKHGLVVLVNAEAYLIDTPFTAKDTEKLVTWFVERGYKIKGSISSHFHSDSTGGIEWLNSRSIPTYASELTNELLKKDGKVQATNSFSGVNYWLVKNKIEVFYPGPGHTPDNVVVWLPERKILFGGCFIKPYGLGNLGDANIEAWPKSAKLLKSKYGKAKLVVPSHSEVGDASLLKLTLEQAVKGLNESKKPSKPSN

Klebsiella pneumoniae [3] = assay: Competitive inhibition of Klebsiella pneumoniae metallo-beta-lactamase IMP-1 expressed in Escherichia coli BL21(DE3) using CENTA as substrate by spectrophotometric analysis
Method in brief: (§2)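 IMP-1 lacking the first 21 signal-peptide residues, recombinantly expressed and purified, at 2 nM final. Buffer was 50 mM HEPES, 0.1 M NaCl, 100 µM ZnCl2, pH 7.0, with BSA at 20 µg/mL final. CENTA was varied from 5 to 70 µM final at three inhibitor concentrations. 4-Nitrophenolate release was read at 405 nm on a plate reader, and data were fitted by non-linear regression.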

Klebsiella pneumoniae [4] = assay: Uncompetitive inhibition of Klebsiella pneumoniae metallo-beta-lactamase IMP-1 expressed in Escherichia coli BL21(DE3) using CENTA as substrate by spectrophotometric analysis; method in brief: as §2
[5] = biological target: Beta-lactamase (Pseudomonas aeruginosa) (UniProt Q79MP6); assay: Competitive inhibition of Pseudomonas aeruginosa metallo-beta-lactamase IMP-1 expressed in Escherichia coli BL21(DE3) using CENTA as substrate by spectrophotometric analysis; method in brief: as §2
[6] = biological target: Beta-lactamase (Pseudomonas aeruginosa) (UniProt Q79MP6); assay: Uncompetitive inhibition of Pseudomonas aeruginosa metallo-beta-lactamase IMP-1 expressed in Escherichia coli BL21(DE3) using CENTA as substrate by spectrophotometric analysis; method in brief: as §2

inhibition (Klebsiella pneumoniae [1]) [%] | inhibition [2] [%] | Kic (Klebsiella pneumoniae [3]) [µM] | Kiuc (Klebsiella pneumoniae [4]) [µM] | Kic [5] [µM] | Kiuc [6] [µM] | SMILES
4 | 4 | – | – | – | – | Cc1ccc(-n2c(-c3ccccc3)c(-c3ccccc3)c3c2ncn2cnnc32)cc1
7 | 7 | – | – | – | – | Cc1ccc(-n2c(-c3ccccc3)c(-c3ccccc3)c3c2ncn2c(C)nnc32)cc1
9 | 9 | 33 | 106 | 33 | 106 | Cc1ccc(-n2cc(-c3ccccc3)c3c(Cl)ncnc32)cc1
10 | 10 | 19 | 112 | 19 | 112 | Cc1ccc(-n2c(-c3ccccc3)c(-c3ccccc3)c3c(Cl)ncnc32)cc1
0 | 0 | – | – | – | – | Cc1ccc(-n2cc(-c3ccccc3)c3c(O)ncnc32)cc1
17 | 17 | 29 | 225 | 29 | 225 | COc1ccc(-n2c3c(c(-c4ccccc4)c2-c2ccccc2)C(=C(C#N)C#N)NC=N3)cc1
0 | 0 | – | – | – | – | Cc1ccc(-n2cc(-c3ccccc3)c(C#N)c2N)cc1
13 | 13 | 18 | – | 18 | – | Cc1ccc(-n2c(-c3ccccc3)c(-c3ccccc3)c3c(N/N=C/c4ccccc4)ncnc32)cc1
0 | 0 | – | – | – | – | COc1ccc(-n2cc(-c3ccccc3)c(C#N)c2N)cc1
15 | 15 | 12 | 182 | 12 | 182 | COc1ccc(-n2c(-c3ccccc3)c(-c3ccccc3)c3c(Cl)ncnc32)cc1
14 | 14 | 15 | – | 15 | – | Cc1ccc(-n2c(-c3ccccc3)c(-c3ccccc3)c3c2ncn2c(=S)[nH]nc32)cc1

Source: ChEMBL document CHEMBL1909495, “Synthesis and kinetic testing of new inhibitors for a metallo-β-lactamase from Klebsiella pneumonia and Pseudomonas aeruginosa” (Eur J Med Chem, 2011)
